Active and inactive are the calls of the source. The calls are words filed in the database; no cut-off is given here.
What was measured:
[1] = Half life in dog at 20 mg/kg, po; type: ADME, organism-based, Canis lupus familiaris; parameters: dose 20 mg/kg, route oral; settings: in vivo
[2] = AUC in dog at 20 mg/kg, po; type: ADME, organism-based, Canis lupus familiaris; parameters: dose 20 mg/kg, route oral; settings: plasma
[3] = Plasma concentration in dog at 20 mg/kg, po after 12 hrs; type: ADME, organism-based, Canis lupus familiaris; parameters: dose 20 mg/kg, route oral
[4] = tested on: Hepatitis C virus; test: Inhibition of hepatitis C virus replication; type: functional, organism-based; settings: Hepacivirus hominis
[5] = tested on: Human immunodeficiency virus 1; test: Inhibition of non-B HIV1 isolates (clades A, AC, C, D and F); type: functional, organism-based
[6] = target: DNA polymerase beta (Homo sapiens) (UniProt P06746); test: Inhibition of human DNA polymerase beta upto 45 uM
[7] = tested on: Human immunodeficiency virus 1; test: Antiviral activity against HIV1 isolate with RT V106I mutation in Hela-JC-53 cells; type: functional
[8] = tested on: Human immunodeficiency virus 1; test: Antiviral activity against HIV1 NL4-3 in Hela-JC53 cells in the presence of 10% human serum after 48 hrs; type: functional, organism-based; settings: Human immunodeficiency virus 1, NL4-3, Hela-JC53, 48 h
Outline: (§1)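 HeLa-JC53 cells (1.5 × 10^4) infected with VSV-G-pseudotyped NL4-3.Luci.R−E− reporter virus at MOI 0.03, with 1:4 serial compound dilutions. Heat-inactivated human serum added to final 0–50% on a basal 2% FBS medium. Incubated 48 h at 37°C in 5% CO2. Luciferase read-out; EC50 by nonlinear regression.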

[9] = tested on: Human immunodeficiency virus 1; test: Antiviral activity against wild type HIV1 NL4-3 in Hela-JC53 cells after 48 hrs; type: functional, organism-based; settings: Human immunodeficiency virus 1, NL4-3, Hela-JC53, 48 h
Outline: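 Single-round assay in HeLa-JC53 cells (15,000/well) using VSV-G-pseudotyped pNL4-3.Luc.R−E−-derived virus at MOI 0.03. Compounds serially diluted 1:4 in DMSO then medium (2% FBS; final DMSO 0.2%). Incubated 48 h at 37°C in 5% CO2. Luciferase chemiluminescence read-out; EC50 determined.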

[10] = tested on: Human immunodeficiency virus 1; test: Antiviral activity against HIV1 isolate with RT K103N-F227L mutation; type: functional, organism-based
Outline: (§2)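 VSV-G-pseudotyped pNL4-3.Luc.R−E− molecular clones carrying the RT mutations, single-round infection of HeLa-JC53 cells (15,000/well) at MOI 0.03. Compounds serially diluted 1:4 in DMSO then in phenol red-free DMEM with 2% FBS, final DMSO 0.2%. Incubated 48 h at 37°C, 5% CO2. Luciferase read-out by chemiluminescence gives the EC50. Fold change is relative to wt virus, mean of two tests.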

[11] = tested on: Human immunodeficiency virus 1; test: Antiviral activity against HIV1 isolate V106I-Y188L mutant; type: functional, organism-based
[12] = tested on: Human immunodeficiency virus 1; test: Antiviral activity against HIV1 isolate with RT K103N-Y188L mutation; type: functional, organism-based; outline: as §2
[13] = tested on: Human immunodeficiency virus 1; test: Antiviral activity against HIV1 isolate with RT K103N-K101Q-P225H mutation; type: functional, organism-based; outline: as §2
[14] = tested on: Human immunodeficiency virus 1; test: Antiviral activity against HIV1 isolate with RT K103N-V108I-A98G mutation; type: functional, organism-based; outline: as §2
[15] = tested on: Human immunodeficiency virus 1; test: Antiviral activity against HIV1 isolate with RT Y181C mutation; type: functional, organism-based; outline: as §2
[16] = tested on: Human immunodeficiency virus 1; test: Antiviral activity against wild type HIV1; type: functional, organism-based
[17] = tested on: Human immunodeficiency virus 1; test: Antiviral activity against HIV1 isolate with RT V106I, Y181C mutation in Hela-JC-53 cells; type: functional
[18] = tested on: Human immunodeficiency virus 1; test: Antiviral activity against HIV1 isolate with RT V106I, D123G, Y181C, F227L, T369I mutation in Hela-JC-53 cells; type: functional
[19] = tested on: Human immunodeficiency virus 1; test: Antiviral activity against wild type HIV1 NL4-3 in Hela-JC53 cells in the presence of 40% human serum after 48 hrs; type: functional, organism-based; settings: Human immunodeficiency virus 1, NL4-3, Hela-JC53, 48 h; outline: as §1
[20] = tested on: Human immunodeficiency virus 1; test: Antiviral activity against wild type HIV1 NL4-3 in Hela-JC53 cells in the presence of 50% human serum after 48 hrs; type: functional, organism-based; settings: Human immunodeficiency virus 1, NL4-3, Hela-JC53, 48 h; outline: as §1
[21] = tested on: Human immunodeficiency virus 1; test: Antiviral activity against HIV1 NL4-3 with Y188L mutation in Hela-JC53 cells after 48 hrs; type: functional, organism-based; settings: Human immunodeficiency virus 1, NL4-3, Hela-JC53, 48 h
Outline: (§3)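 VSV-G-pseudotyped Y188L NL4-3.Luci.R−E− virus (MOI 0.03) infecting HeLa-JC53 cells (1.5 × 10^4) in phenol red-free DMEM with 2% FBS. Serially diluted compound was added, then heat-inactivated human serum at final 0, 5, 10, 20, 30, 40 or 50%. Cultures ran 48 h at 37°C in 5% CO2, read by Bright-Glo luciferase chemiluminescence. EC50 was taken by nonlinear regression.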

[22] = tested on: Human immunodeficiency virus 1; test: Antiviral activity against HIV1 NL4-3 with Y188L mutation in Hela-JC53 cells in the presence of 5% human serum after 48 hrs; type: functional, organism-based; settings: Human immunodeficiency virus 1, NL4-3, Hela-JC53, 48 h; outline: as §3
[23] = tested on: Human immunodeficiency virus 1; test: Antiviral activity against HIV1 NL4-3 with Y188L mutation in Hela-JC53 cells in the presence of 10% human serum after 48 hrs; type: functional, organism-based; settings: Human immunodeficiency virus 1, NL4-3, Hela-JC53, 48 h; outline: as §3
[24] = tested on: Human immunodeficiency virus 1; test: Antiviral activity against HIV1 NL4-3 with Y188L mutation in Hela-JC53 cells in the presence of 30% human serum after 48 hrs; type: functional, organism-based; settings: Human immunodeficiency virus 1, NL4-3, Hela-JC53, 48 h; outline: as §3
[25] = tested on: Human immunodeficiency virus 1; test: Antiviral activity against HIV1 NL4-3 with Y188L mutation in Hela-JC53 cells in the presence of 40% human serum after 48 hrs; type: functional, organism-based; settings: Human immunodeficiency virus 1, NL4-3, Hela-JC53, 48 h; outline: as §3
[26] = tested on: Human immunodeficiency virus 1; test: Antiviral activity against HIV1 NL4-3 with Y188L mutation in Hela-JC53 cells in the presence of 50% human serum after 48 hrs; type: functional, organism-based; settings: Human immunodeficiency virus 1, NL4-3, Hela-JC53, 48 h; outline: as §3
[27] = tested on: Human immunodeficiency virus 1; test: Antiviral activity against HIV1 isolate with RT K103N mutation; type: functional, organism-based; outline: as §2
[28] = tested on: Human immunodeficiency virus 1; test: Antiviral activity against HIV1 isolate with RT G190S mutation; type: functional, organism-based; outline: as §2
[29] = tested on: Human immunodeficiency virus 1; test: Antiviral activity against HIV1 isolate with RT Y188L mutation; type: functional, organism-based; outline: as §2

SMILES: NS(=O)(=O)c1ccc(NC(=O)CSc2nnc(Br)n2-c2ccc(C3CC3)c3ccccc23)c(Cl)c1
- half-life [1]: 3.36 h
- AUC [2]: 19.6 µg·h/mL
- concentration at 12 h [3]: 0.742 µg/mL
- Activity [4]: inactive
- Activity [5]: Active
- Activity [6]: inactive
- Fold change [7]: 1
- EC50 [8]: 3.9 nM
- EC50 [9]: 0.6 nM
- EC50 [10]: 0.08 nM
- EC50 [11]: 2.27 nM
- EC50 [12]: 1.07 nM
- EC50 [13]: 0.11 nM
- EC50 [14]: 0.24 nM
- EC50 [15]: 0.23 nM
- EC50 [16]: 0.14 nM
- Fold change [17]: 5.4
- Fold change [18]: 31.2
- EC50 [19]: 9.5 nM
- EC50 [20]: 13 nM
- EC50 [21]: 3.7 nM
- EC50 [22]: 13.7 nM
- EC50 [23]: 20.7 nM
- EC50 [24]: 45.9 nM
- EC50 [25]: 54 nM
- EC50 [26]: 79.9 nM
- EC50 [27]: 0.09 nM
- EC50 [28]: 0.23 nM
- EC50 [29]: 0.81 nM
